The values that follow come from ChEMBL document CHEMBL1137484, “Design and synthesis of opioidmimetics containing 2',6'-dimethyl-L-tyrosine and a pyrazinone-ring platform” (Bioorg Med Chem Lett, 2007).

A value given as a limit tells only on which side of the number the result lay.

Assay [1] has as its target T1, Mu-type opioid receptor (Cavia porcellus, UniProt P97266). The assay is described as follows: Agonist activity at mu opioid receptor in guinea pig ileum assessed as inhibition of electrically-stimulated muscle contraction. It counts as functional, tissue-based. In a few lines:
(§1)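 Reference agonists run alongside: deltorphin II for delta in mouse vas deferens (MVD) and endomorphin 2 for mu in guinea pig ileum (GPI).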

The target of assay [2] is Mu-type opioid receptor (Cavia porcellus) (UniProt P97266). In words: Agonist activity at mu opioid receptor in guinea pig ileum assessed as inhibition of electrically-stimulated muscle contraction at 10 uM. It counts as functional, tissue-based.
Mu-type opioid receptor (Cavia porcellus), sequence (P97266 whole entry): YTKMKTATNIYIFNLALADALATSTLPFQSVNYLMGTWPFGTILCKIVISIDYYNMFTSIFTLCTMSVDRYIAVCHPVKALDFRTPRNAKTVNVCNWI
The target of assay [3] is Delta-type opioid receptor (Homo sapiens, UniProt P41143). The assay is described as follows: Displacement of [3H]deltorphin 2 from delta opioid receptor.
Delta-type opioid receptor (Homo sapiens, UniProt P41143), sequence (P41143 whole entry): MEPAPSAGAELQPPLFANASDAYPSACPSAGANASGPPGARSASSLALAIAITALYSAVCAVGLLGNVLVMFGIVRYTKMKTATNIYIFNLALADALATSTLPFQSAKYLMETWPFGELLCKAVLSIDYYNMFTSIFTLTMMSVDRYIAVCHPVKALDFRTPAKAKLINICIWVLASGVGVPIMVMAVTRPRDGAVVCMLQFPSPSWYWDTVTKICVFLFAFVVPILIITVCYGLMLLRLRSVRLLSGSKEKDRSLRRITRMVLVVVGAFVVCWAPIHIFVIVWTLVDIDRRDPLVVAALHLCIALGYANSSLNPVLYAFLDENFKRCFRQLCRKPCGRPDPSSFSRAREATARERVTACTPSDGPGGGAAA
For assay [4], the target named is Mu-type opioid receptor (Homo sapiens, UniProt P35372). In words: Displacement of [3H]DAMGO from human mu opioid receptor.
Mu-type opioid receptor (Homo sapiens, UniProt P35372), sequence (P35372 whole entry): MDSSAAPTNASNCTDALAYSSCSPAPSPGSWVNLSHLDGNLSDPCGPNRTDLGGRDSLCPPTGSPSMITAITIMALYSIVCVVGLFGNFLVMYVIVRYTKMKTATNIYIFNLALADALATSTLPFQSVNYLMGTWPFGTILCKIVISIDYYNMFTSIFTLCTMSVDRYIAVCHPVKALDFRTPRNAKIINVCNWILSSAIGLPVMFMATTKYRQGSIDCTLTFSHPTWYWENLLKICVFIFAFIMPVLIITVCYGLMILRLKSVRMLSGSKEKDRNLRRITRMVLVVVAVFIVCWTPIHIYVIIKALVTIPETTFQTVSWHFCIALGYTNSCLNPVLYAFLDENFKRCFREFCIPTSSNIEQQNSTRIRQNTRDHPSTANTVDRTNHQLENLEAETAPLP
The species named for assay [5] is Homo sapiens. The assay is described as follows: Selectivity for human mu opioid receptor over human delta opioid receptor.
Assay [6] has as its target Delta-type opioid receptor (Mus musculus) (UniProt P32300). In words: Agonist activity at delta opioid receptor in mouse vas deferens assessed as inhibition of electrically-stimulated muscle contraction at 10 uM. In kind it is functional, tissue-based.
Assay [7] concerns the target T2, Delta-type opioid receptor (Mus musculus, UniProt P32300). The assay is described as follows: Agonist activity at delta opioid receptor in mouse vas deferens assessed as inhibition of electrically-stimulated muscle contraction. It counts as functional, tissue-based. In a few lines:
as §1

For assay [8], the target named is T2, Delta-type opioid receptor. The assay is described as follows: Antagonist activity at delta opioid receptor in mouse vas deferens. In kind it is functional, tissue-based. The settings on record: read-out: pA2 (converted). An outline of the steps:
(§2)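 Antagonism given as pA2: the negative log of the antagonist concentration (M) that doubles the agonist concentration needed to restore the original response. The agonist was deltorphin II in MVD (delta) and endomorphin 2 in GPI (mu).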

For assay [9], the target named is T1, Mu-type opioid receptor. The assay is described as follows: Antagonist activity at mu opioid receptor in guinea pig ileum. The settings on record: read-out: pA2 (converted). It counts as functional, tissue-based. In a few lines:
as §2

T2 sequence (P32300 whole entry): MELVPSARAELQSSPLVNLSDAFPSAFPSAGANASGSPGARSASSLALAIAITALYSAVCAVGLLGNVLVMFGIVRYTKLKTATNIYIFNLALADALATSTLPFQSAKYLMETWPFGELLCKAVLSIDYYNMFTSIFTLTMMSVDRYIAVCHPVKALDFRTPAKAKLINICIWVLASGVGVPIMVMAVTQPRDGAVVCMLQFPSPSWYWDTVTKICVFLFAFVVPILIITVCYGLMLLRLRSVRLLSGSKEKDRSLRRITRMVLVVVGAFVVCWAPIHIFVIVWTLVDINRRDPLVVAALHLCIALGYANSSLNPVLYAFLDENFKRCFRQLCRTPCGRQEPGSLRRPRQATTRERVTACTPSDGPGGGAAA
Delta-type opioid receptor (Mus musculus), sequence (P32300 whole entry): as above
T1 sequence (P97266 whole entry): as the sequence (P97266 whole entry) above

As to `Cc1cc(O)cc(C)c1C[C@H](N)C(=O)NCCCCc1nc(C)c(Cc2ccccc2)[nH]c1=O`, the half-maximal inhibitory concentration (IC50) in assay [1] and in assay [7] was greater than 10000 nM throughout. Also, the inhibition in [2] stood at 39.5%; in assay [6], 19.9%. Besides, the inhibitory constant (Ki) amounted to 8.6 nM in assay [3] and 0.42 nM in assay [4]. Also, in assay [5], the Ratio Ki was 20. The Kb in assay [8] is 589 nM.

In the case of `Cc1cc(O)cc(C)c1C[C@H](N)C(=O)NCCCCc1[nH]c(=O)c(C)nc1C`, the IC50 in [1] and in assay [7] was greater than 10000 nM throughout. Besides, the inhibition in assay [2] came to 30.1%; in assay [6] it was 0%. Besides, the Ki amounted to 208 nM in assay [3] and 15.4 nM in assay [4]. The Kb in assay [9] is greater than 1000 nM; in assay [8] it was 2340 nM. The Ratio Ki in assay [5] turned out to be 14.

`Cc1cc(O)cc(C)c1C[C@H](N)C(=O)NCc1nc(C)c(C)[nH]c1=O`: the IC50 in assay [1] and in [7] was greater than 10000 nM each time. Moreover, the inhibition was 20.6% in [2] and 28.1% in assay [6]. Besides, the Ki worked out at 698 nM in [3] and 129 nM in [4]. The Ratio Ki in [5] amounted to 5.4. Also, the Kb in assay [8] is 1480 nM.

In the case of `Cc1cc(O)cc(C)c1C[C@H](N)C(=O)NCCCCc1nc(C)c(C)[nH]c1=O`, the IC50 in [1] and in assay [7] was greater than 10000 nM in each case. The inhibition was 35.1% in assay [2] and 26.2% in assay [6]. Moreover, the inhibition constant (Ki) in assay [3] turned out to be 77.7 nM; in assay [4] it was 4.23 nM. The values for the Kb in [9] and in assay [8] were 200 nM and 2510 nM, respectively. Further, the Ratio Ki in assay [5] turned out to be 18.

Turning to `Cc1cc(O)cc(C)c1C[C@H](N)C(=O)NCCCCc1[nH]c(=O)cnc1C`, the IC50 in assay [1] and in assay [7] was greater than 10000 nM in each case. The values for the inhibition in assay [2] and in [6] were 37.1% and 28.1%, respectively. Besides, the inhibitory constant (Ki) in assay [3] was found to be 344 nM; in assay [4], 56.9 nM. The Kb is greater than 1000 nM in [9] and greater than 3160 nM in assay [8]. In addition, the Ratio Ki in [5] is 6.

In the case of `Cc1cc(O)cc(C)c1C[C@H](N)C(=O)NCCc1nc(C)c(C)[nH]c1=O`, the IC50 in [1] and in assay [7] was greater than 10000 nM in each case. Further, the inhibition in [2] was 45%; in [6], 25.2%. Also, the inhibition constant Ki in [3] stood at 93.1 nM; in assay [4] it was 76.5 nM. The Ratio Ki in assay [5] was 1.2. Moreover, the Kb in assay [8] was 1350 nM.

Take `Cc1cc(O)cc(C)c1C[C@H](N)C(=O)NCCCc1nc(C)c(C)[nH]c1=O`: the concentration for half-maximal inhibition (IC50) in assay [1] and in [7] was greater than 10000 nM each time. Also, the inhibition in [2] stood at 22.7%; in assay [6] it was 31.1%. Further, the Ki in assay [3] worked out at 269 nM; in [4] it was 8.88 nM. For the same molecule, the Ratio Ki in [5] amounted to 30. The Kb in assay [8] is greater than 3160 nM.

For the molecule `Cc1cccc(C)c1Cc1[nH]c(=O)c(CCCCNC(=O)[C@@H](N)Cc2c(C)cc(O)cc2C)nc1C`, the IC50 in assay [1] was 6270 nM; in assay [7] it was greater than 10000 nM. Moreover, the Ki in assay [3] was 5.3 nM; in assay [4] it was 0.66 nM. Moreover, the figures for the Kb in assay [9] and in assay [8] were greater than 1000 nM and 245 nM, respectively. Moreover, in assay [5], the Ratio Ki is 8. The inhibition in assay [6] is 6.4%.

`Cc1cc(O)cc(C)c1C[C@H](N)C(=O)NCCCc1nc(C)c(Cc2ccccc2)[nH]c1=O`: the IC50 in [1] and in [7] was greater than 10000 nM in each case. Further, the inhibition in [2] was found to be 36.7%; in [6], 34.6%. Moreover, the figures for the inhibition constant (Ki) in [3] and in assay [4] were 59.6 nM and 1 nM, respectively. For the same molecule, the Ratio Ki in assay [5] came out at 60. The Kb in [8] was 1230 nM.

Consider `Cc1cc(O)cc(C)c1C[C@H](N)C(=O)NCCCc1nc(C)c(CCc2ccccc2)[nH]c1=O`, for which the IC50 was 5550 nM in assay [1] and greater than 10000 nM in assay [7]. Also, the Ki in assay [3] was 38.2 nM; in [4], 0.55 nM. For the same molecule, the Kb is greater than 1000 nM in assay [9] and 1350 nM in [8]. Also, the Ratio Ki in assay [5] is 69. For the same molecule, the inhibition in [6] was determined as 4.1%.

As to `Cc1c[nH]c(=O)c(CCCCNC(=O)[C@@H](N)Cc2c(C)cc(O)cc2C)n1`, the IC50 in assay [1] and in assay [7] was greater than 10000 nM throughout. In addition, the inhibition is 47.6% in assay [2] and 25.7% in assay [6]. The Ki in [3] is 73.8 nM; in assay [4] it was 0.62 nM. In addition, the Ratio Ki in assay [5] was found to be 119. The Kb in assay [8] was greater than 3160 nM.

Consider `Cc1cc(O)cc(C)c1C[C@H](N)C(=O)NCCCCc1nc(C)c(CCc2ccccc2)[nH]c1=O`, for which the results for the IC50 in assay [1] and in assay [7] were 15.9 nM and greater than 10000 nM, respectively. In addition, the Ki in [3] amounted to 55.9 nM; in assay [4], 0.125 nM. The Ratio Ki in assay [5] was determined as 447. The inhibition in [6] was 12.8%. Besides, the Kb in [8] is 447 nM.
